Where two headings read alike, the source gives them in different places.
Assays:
Npc1^I1061T/I1061T mice [1] = test: Lipidomic profiling of liver and brain after six-week treatment; format: in vivo, mouse; details: six weeks weekly treatment, versus vehicle
[2] = test system: human NPC1^I1061T fibroblasts; test: Filipin LSO compartment ratio dose response in fibroblasts; format: cell-based; details: 72 h, 40 nM to 10 μM
Summary of the method: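 Human fibroblasts in MEM with 5% FBS, seeded in 384-well plates at 450 cells/well and incubated overnight. Test compound added at 40 nM–10 μM final; DMSO control on each plate. After 72 h, cells were PBS-washed, fixed in 1.5% PFA, and stained with 50 μg/ml filipin plus Draq5. Automated imaging at four sites/well gave the LSO compartment ratio, normalised to DMSO. Four wells per condition, three experiments.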

histone H3 [3] = test: Acute histone H3 acetylation in liver by western blot, 1 h after single dose; format: in vivo, C57BL/6J mice; details: one hour post single injection, versus vehicle
NPC1 cat model = details: 4000 mg/kg HPβCD; cited from earlier work
[4] = Maximum drug concentration of HPβCD after a peripheral dose; format: in vivo; details: peripheral dose of 4000 mg/kg HPβCD with PEG400/DMSO; extrapolated
[5] = direct CNS administration; cited from earlier work
NPC1 patients = details: Phase 1/2a trial; cited from earlier work
histone H3 [6] = test: Histone H3 acetylation in liver and brain after six-week treatment; format: in vivo, Npc1^I1061T/I1061T mice; details: end of six-week treatment, one hour after final dose
Summary of the method: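 Four-week-old mice were dosed weekly i.p. at 10 μL/g for six weeks and harvested 1 h after the final dose. Frozen cortex was homogenised in TNEN buffer (pH 8) with protease inhibitors and 1 mM PMSF, then spun at 10,000 × g for 10 min at 4°C. Equal protein was run on 4–12% Bis-Tris gels and blotted with anti-H3 (1:10,000) and anti-acetyl-H3 (1:1000). Hsp90 was the loading control; detection by chemiluminescence.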

Npc1^nmf164 mice = details: 150mg/kg vorinostat in PEG/DMSO vehicle; cited from earlier work
[7] = format: in vivo, C57BL/6J mice
Summary of the method: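 Five-week-old male C57BL/6J mice received a single i.p. injection (10 μL/g). Plasma, liver and brain were harvested at 0.25, 1, 2, 4 and 7 h, n=4 per time point. Analyte was measured by LC-MS/MS on a C18 column with a d5-labelled internal standard and eight duplicate calibrators. Non-compartmental parameters used mean concentrations of 3–4 mice per time point; AUC by the linear trapezoidal method.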

NPC1^I1061T protein = format: in vivo, mouse; details: six weeks treatment, versus vehicle
[8] = test system: murine embryonic fibroblasts and human fibroblasts expressing the NPC1^I1061T protein; details: cited from earlier work
Npc1^I1061T/I1061T mice [9] = format: in vivo, mouse; details: liver; six weeks treatment, versus vehicle
Summary of the method: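 Mice were dosed i.p. at 10 μL/g from four weeks of age, weekly for six weeks (one arm three times weekly). HPβCD was 2000 mg/kg (4000 mg/kg in the 3x/wk arm). Saline perfusion 1 h after the last dose. PFA-fixed liver was cut at 35 μm on a vibratome and stained with 0.005% filipin in PBS, with a DMSO-only control. Two blinded reviewers scored hepatocyte staining 0–5.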

[10] = test system: bone marrow-derived macrophages from Npc1^I1061T/I1061T mice; test: Filipin LSO assay in bone marrow-derived macrophages; format: cell-based, mouse
[11] = male, C57BL/6J, mouse, brain, ip, 50 mg/kg
[12] = male, C57BL/6J, mouse, liver, ip, 50 mg/kg
[13] = male, C57BL/6J, mouse, plasma, ip, 50 mg/kg

CC(=O)Nc1ccc(C(=O)Nc2ccccc2N)cc1 [CI994]
Lipid storage in liver (lipidomics, sphingolipid and sterol species) (Npc1^I1061T/I1061T mice [1]): none of the treatment groups administered formulations containing vorinostat, CI994, or IVA alone showed evidence of lipid reduction

O=C(O)CCCCCCC(=O)Nc1ccccc1 [IVA, 8-oxo-8-(phenylamino)octanoic acid]
Effect on lysosomal cholesterol storage (filipin LSO compartment ratio) [2]: had no effect on cholesterol storage
Liver histone H3 acetylation (acetylated H3 / total H3) (histone H3 [3]): No increase in acetylation
Lipid storage in liver (lipidomics, sphingolipid and sterol species) (Npc1^I1061T/I1061T mice [1]): none of the treatment groups administered formulations containing vorinostat, CI994, or IVA alone showed evidence of lipid reduction

CC(O)COC[C@H]1O[C@@H]2O[C@H]3[C@H](O)[C@@H](O)[C@@H](O[C@H]4[C@H](O)[C@@H](O)[C@@H](O[C@H]5[C@H](O)[C@@H](O)[C@@H](O[C@H]6[C@H](O)[C@@H](O)[C@@H](O[C@H]7[C@H](O)[C@@H](O)[C@@H](O[C@H]8[C@H](O)[C@@H](O)[C@@H](O[C@H]1[C@H](O)[C@H]2O)O[C@@H]8COCC(C)O)O[C@@H]7COCC(C)O)O[C@@H]6COCC(C)O)O[C@@H]5COCC(C)O)O[C@@H]4COCC(C)O)O[C@@H]3COCC(C)O (stereo partly drawn) [HPβCD, 2-hydroxypropyl-β-cyclodextrin]
Toxicity of peripheral dose (NPC1 cat model): toxic in the NPC1 cat model
Maximum drug concentration achieved [4]: ~ 15 μM
Liver histone H3 acetylation (acetylated H3 / total H3) (histone H3 [3]): did not increase H3 acetylation acutely
Drug concentration achieved in CSF [5]: 1000 µM
Neurodegenerative disease progression (NPC1 patients): effective in slowing neurodegenerative disease progression

O=C(CCCCCCC(=O)Nc1ccccc1)NO [vorinostat, suberoylanilide hydroxamic acid]
Ratio of acetylated histone H3 to total histone H3 in brain (histone H3 [6]; brain): showed an increase in the ratio
Ratio of acetylated histone H3 to total histone H3 in liver (histone H3 [6]; liver): significant increase in the ratio of acetylated histone H3 relative to total histone H3
Efficacy on disease progression, life span, or weight loss (Npc1^nmf164 mice): did not show efficacy
Liver pathology and function (Npc1^nmf164 mice): limited improvement in liver pathology and function
NPC1 mutant protein expression and lipid accumulation (Npc1^nmf164 mice): remained unchanged
Vorinostat Cmax, brain ([7]; brain, single i.p. dose): 1163 ng/mL
Vorinostat Cmax, liver ([7]; liver, single i.p. dose): 209 ng/mL
AUC(0-t) [7, 11]: 1240 ng·h/mL
Tmax [7, 11]: 15 min
AUC(0-t) [7, 12]: 513 ng·h/mL
Tmax [7, 12]: 15 min
AUC(0-inf) [7, 13]: 7600 ng·h/mL
AUC(0-t) [7, 13]: 7540 ng·h/mL
Cmax [7, 13]: 10500 ng/mL
Tmax [7, 13]: 15 min
half-life [7, 13]: 40.8 min
Effect on lysosomal cholesterol storage (filipin LSO compartment ratio) [2]: reduces lysosomal cholesterol
NPC1^I1061T protein expression in liver (NPC1^I1061T protein): reduction of NPC1 protein
Cholesterol storage [8]: effective in reducing cholesterol storage
Liver histone H3 acetylation (acetylated H3 / total H3) (histone H3 [3]): Increased histone 3 acetylation
Lipid storage in liver (lipidomics, sphingolipid and sterol species) (Npc1^I1061T/I1061T mice [1]): modest reduction in only a single lipid species (MCer 24:0)
Hepatocyte filipin staining (cholesterol storage) (Npc1^I1061T/I1061T mice [9]): did not alter cholesterol levels
Reduction of cholesterol accumulation in differentiated macrophages ([10]; 4 nM to 10 μM, 48h or 72h): not effective at reducing the cholesterol accumulation
Cholesterol accumulation in LSOs (filipin intensity) at 330 nM ([10]; 330 nM, normalized to DMSO treated cells): slight decrease in cholesterol accumulation
Concentration toxic to BMMs ([10]; 48h or 72h treatment): above 1 μM

From PMC6679735 (Biochimica et biophysica acta. Molecular and cell biology …, 2019)
